This sample holds only a part of the variants without activity.

This passage reports yeast fitness results from the RNAGym collection of RNA variant scans (doi:10.1126/science.aae0568).

To fix the notation:
B1: tRNA (parent)
chain: GUUCCGUUGGCGUAAUGGUAACGCGUCUCCCUCCUAAGGAGAAGACUGCGGGUUCGAGUCCCGUACGGAACG

In this series the parent is B1. Description: yeast fitness relative to wild type (ratio to wild type); higher = fitter; tRNA-Arg(CCU), competitive growth, 37 C, YPD. Summed up: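 Changes in genotype frequencies gave Darwinian fitness relative to wild type. Frequencies were read by 100-nucleotide paired-end sequencing of gene amplicons before and after pooled Saccharomyces cerevisiae strains, carrying tRNA-Arg(CCU) gene variants at the native locus, were competed in YPD at 37°C for 24 hours in six replicates. A genotype was kept only with ≥ 100 starting reads, and estimates < 0.5 were set to 0.5.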
As to G17A A57U, the yeast fitness worked out at 0.644.

As to A36U C55A, the yeast fitness is at most 0.5.

On to U2A C55A, for which the yeast fitness is 0.714.

In the case of A14G A21C A36C A43U G67U, the yeast fitness is at most 0.5.

As to U16A C49U A69U, the yeast fitness was 0.647.

Regarding A42G G51A C60U G63A, the yeast fitness is at most 0.5.

C27G C30G C49U C61A: the yeast fitness is at most 0.5.

Regarding A20C C30U C61A, the yeast fitness was at most 0.5.

Regarding G12A A20G U28A C55A G56A, the yeast fitness stood at 0.537.

With C30U U54A G63A, the yeast fitness turned out to be 0.704.

On to C5U G25A U26A G56C A65C, for which the yeast fitness was at most 0.5.

As to G56U A65U G68C, the yeast fitness is at most 0.5.

Regarding U8C A43U G50C, the yeast fitness was at most 0.5.

As for A14U G50C U53A A57U A65U, the yeast fitness stood at 0.687.

For C4U C33G A70G, the yeast fitness is at most 0.5.

As for G6C U59A C60U, the yeast fitness was at most 0.5.

For U7G C27G A40U G68C, the yeast fitness was at most 0.5.

For the variant C31G U54A, the yeast fitness was found to be 0.655.

For U8G G10C U13G C29A C34G A43C C60G, the yeast fitness is at most 0.5.

Take G6A A36C A40U: the yeast fitness is at most 0.5.

As to C4A C5A C30A C31U C33A A45U, the yeast fitness was at most 0.5.

In the case of C11G C49G C60A A70U, the yeast fitness is at most 0.5.

For the variant C24U A42G A43G, the yeast fitness is 0.733.

As to U13A C22G G25C C27U C30G, the yeast fitness is at most 0.5.

Take C4G A57U U59C G67A: the yeast fitness was at most 0.5.

Regarding C29G U35A G58C, the yeast fitness was at most 0.5.

With U2C G10A U54A C62U C66A, the yeast fitness was at most 0.5.

For C29U A65C C66G, the yeast fitness amounted to 0.57.

As to C4A A36G G58C, the yeast fitness stood at 0.565.

For U35C A37C C55A C60G G63C, the yeast fitness is at most 0.5.

With G17A U19A G23A C31U C34A G48C C62U, the yeast fitness is at most 0.5.

For C11G G39C U47C C60A C61G A69U, the yeast fitness was found to be 0.528.

Regarding A14U U32C A40C G67A, the yeast fitness was determined as 0.529.

As to U7A A40C, the yeast fitness was 0.724.

In the case of G6A A42G, the yeast fitness is 0.848.

On to C24U C33A G44C U47C, for which the yeast fitness was 0.674.

With C30G C49A U54G, the yeast fitness was at most 0.5.

Regarding U7A A15U C30G A42C U59A C60U, the yeast fitness was at most 0.5.

Take U3C C11U G56A: the yeast fitness is 0.742.

With C5G U7A A14U, the yeast fitness was 0.624.

In the case of C11G C24U C62U G68C, the yeast fitness was at most 0.5.

Take C29U C49A U64C: the yeast fitness amounted to 0.597.

As for U2A C5A C66U, the yeast fitness was at most 0.5.

As to C4U G18A C22U A40C, the yeast fitness is at most 0.5.

For C11G C34A A36U G48A G52C C60A, the yeast fitness was determined as 0.646.

On to C11U A15G A69C, for which the yeast fitness was 0.75.

Regarding G9A A14C U32A A70G, the yeast fitness was at most 0.5.

With A15C A65G, the yeast fitness came out at 0.829.

For G23C C27G C55G G56A G58A C66G A70U, the yeast fitness was at most 0.5.

With C46G U59G C61G, the yeast fitness was at most 0.5.

On to A15U C22G C27G A42C G63C, for which the yeast fitness is at most 0.5.

As for U54C A70C, the yeast fitness was found to be 0.925.

Regarding C5A G51A, the yeast fitness was 0.71.

As for U8C C22U C29U, the yeast fitness was at most 0.5.

Turning to U16A C60G C61G G68C, the yeast fitness was at most 0.5.

As to G41C A45G G63A C66G G67C, the yeast fitness is at most 0.5.

Take G23A: the yeast fitness came out at 0.741.

On to C4G C11U A36G G63A, for which the yeast fitness is at most 0.5.

In the case of C49U C55A, the yeast fitness turned out to be 0.557.

In the case of G10A C22U A45G, the yeast fitness was at most 0.5.

With U2G A40G G41C C60G, the yeast fitness is 0.688.

As to G56C G63A, the yeast fitness was 0.571.

For U19G C55U, the yeast fitness worked out at 0.762.

On to A15C A36C G48A G67A, for which the yeast fitness turned out to be 0.541.

Consider C5U C29G C30A G63A U64G A69C, for which the yeast fitness worked out at 0.572.

In the case of C22G G25C C61G, the yeast fitness was found to be 0.659.

For the variant G10C U26G C27G U32A A40U, the yeast fitness is at most 0.5.

For U28A C55G A70G, the yeast fitness is at most 0.5.

C27A C31A G52A G58C C62A: the yeast fitness was at most 0.5.

Turning to C30G C33A C49A, the yeast fitness amounted to 0.618.

With C11U A14U A40G A42C, the yeast fitness is at most 0.5.

On to U8G A20G U47G A57G, for which the yeast fitness stood at 0.654.

In the case of C11G G12A C27G, the yeast fitness was found to be 0.669.

C29U A36G U54C: the yeast fitness is 0.542.

As to A15G A37C, the yeast fitness came out at 0.666.

For U13C U26C C27G C34U A37U A43G A45G C46U, the yeast fitness was at most 0.5.

In the case of A15U C22G G52C, the yeast fitness amounted to 0.529.

In the case of C5G U26C A70G, the yeast fitness amounted to 0.632.

For A36G C61U U64C C66U, the yeast fitness was at most 0.5.

G9C C11A A40C: the yeast fitness was found to be 0.671.

In the case of U3C C31U G50A G58C C66U, the yeast fitness is at most 0.5.

Regarding G58U A65G G67A, the yeast fitness is at most 0.5.

Take G18C G25C: the yeast fitness was 0.677.

As for A20U G41C G51C C62G, the yeast fitness was found to be 0.735.

In the case of A21C C24A G39A, the yeast fitness is at most 0.5.

In the case of G12A G18A U19C C55U A57C G58C, the yeast fitness came out at 0.638.

In the case of U3G A69C, the yeast fitness turned out to be 0.867.

As for A42G C49G U54C G63C, the yeast fitness came out at 0.524.

For the variant C22G C60G C62U, the yeast fitness is at most 0.5.

On to U13G C34U A37U, for which the yeast fitness was at most 0.5.

Regarding G10A C31A C55U G63A, the yeast fitness is at most 0.5.

As for U8A A20U C31U A45G, the yeast fitness was at most 0.5.

Consider A15C G56A C61U C66U, for which the yeast fitness is at most 0.5.

As for C22G C46A C62U, the yeast fitness is 1.04.

As for C22A C66G, the yeast fitness was 0.714.

With A20G A36U G68C, the yeast fitness is 0.535.

For G17C G18C G63C U64C, the yeast fitness is at most 0.5.

In the case of A40U U53C, the yeast fitness stood at 0.735.

For C5U G25A A70U, the yeast fitness turned out to be 1.05.

G56A C61U: the yeast fitness was determined as 0.994.

With A40C G44A, the yeast fitness was determined as 0.913.

With C30U A43C, the yeast fitness is 1.04.

As to U8C G67C, the yeast fitness was determined as 0.953.

As to G9A A14U A21U A65G, the yeast fitness was 0.556.

As to G10C G25C U26C U47C, the yeast fitness is at most 0.5.

C46G G51C A70C: the yeast fitness is at most 0.5.

As for G10A C31A, the yeast fitness worked out at 0.637.

Take C11U U28A A69C: the yeast fitness turned out to be 0.58.

For C24U A37C G50C, the yeast fitness stood at 0.547.

With U3G G12C U19C C60U, the yeast fitness was at most 0.5.

For U32A A37C, the yeast fitness came out at 0.771.

Regarding C27G C29G C49U, the yeast fitness was at most 0.5.

As to A37C C60U G67A, the yeast fitness was 0.522.

For the variant U2G C29G U47C, the yeast fitness stood at 0.557.

With C22A G23A C33U C34G C60G G67A, the yeast fitness was at most 0.5.

Consider C11U U16A C55A, for which the yeast fitness is at most 0.5.

For U8C A42U A70G, the yeast fitness is 0.729.

Take C30A A42G U54A A57C: the yeast fitness was at most 0.5.

Regarding C4U C27G C31G, the yeast fitness was at most 0.5.

Consider G25A C55A, for which the yeast fitness was found to be 0.725.

On to A14G A15U C34U, for which the yeast fitness stood at 0.505.

Take C11G C24G G67C: the yeast fitness stood at 0.566.

With G9C C24G C30U, the yeast fitness was at most 0.5.

For G9C C24A C62G, the yeast fitness was at most 0.5.

Consider A14U A20C C31G A69U, for which the yeast fitness is at most 0.5.

As for G6A U16A C33G A36U, the yeast fitness is at most 0.5.

For C34A A40C C61A, the yeast fitness was at most 0.5.

In the case of U2G A45U C66U, the yeast fitness worked out at 0.555.

On to C31U A36C U53C, for which the yeast fitness amounted to 0.569.

In the case of C4U A21G C29G C31U G41A G50C A70C, the yeast fitness was 0.599.

For U13C U16C A57G G68A A69G, the yeast fitness was at most 0.5.

As to G12C A43C C61G, the yeast fitness was at most 0.5.

In the case of U19A C66U, the yeast fitness stood at 0.996.

As to C4A C22A C33A G39C, the yeast fitness is at most 0.5.

For U26A A37C C49U G56A, the yeast fitness is at most 0.5.

Take A57U U59G C66U: the yeast fitness was at most 0.5.

As for U3C G68U, the yeast fitness turned out to be 0.857.

Turning to U35G C46U A65C G67C, the yeast fitness is at most 0.5.

Regarding C33U A57G C66U, the yeast fitness was at most 0.5.

Turning to C27U A43C C49U, the yeast fitness amounted to 0.757.

For U16C A36G G68A, the yeast fitness turned out to be 0.556.

In the case of G10A C33U G50A, the yeast fitness is at most 0.5.

With U7C U19G G51A U59A C66A, the yeast fitness was at most 0.5.

C5U A21C: the yeast fitness was found to be 0.897.

Consider C11U U26A A43U A65C A70G, for which the yeast fitness is at most 0.5.

Take C27A A42C C46U C62U: the yeast fitness was determined as 0.563.

On to A37G C49G C55U G56C G68A, for which the yeast fitness was at most 0.5.

On to A57C C62U G68C, for which the yeast fitness amounted to 0.539.

With C11A G25C C34G C46A A70G, the yeast fitness was at most 0.5.

In the case of C5U A15G C22G G41A A45U U47A C62U A69U, the yeast fitness is at most 0.5.

As to A40U U47C A69U, the yeast fitness turned out to be 0.815.

As to U47A U54C, the yeast fitness worked out at 0.811.

A21U A43U C49G: the yeast fitness is at most 0.5.

As for G6A C34G A37G G67U, the yeast fitness was at most 0.5.

As to G9A C30U, the yeast fitness is 0.888.

Regarding C31G A36U U53C C61A G68A, the yeast fitness is at most 0.5.

G10A A43U: the yeast fitness stood at 0.781.

In the case of G17A A21G U26C C62U, the yeast fitness is at most 0.5.

Regarding A40U C61U, the yeast fitness was found to be 0.783.

For the variant U2G C5A U19A A43G, the yeast fitness was at most 0.5.

U13C A14C U16C U64C A65C: the yeast fitness was at most 0.5.

C5A A37G: the yeast fitness was determined as 0.7.

Take U16G G51A: the yeast fitness was found to be 0.783.

Regarding C11A U16C G18C A45C A57C G68C, the yeast fitness is 0.546.

For the variant A15G U26G G41C A43C, the yeast fitness was at most 0.5.

On to A21G G67C, for which the yeast fitness worked out at 0.865.

Regarding C4U A15C A43G G44A U47A C49G, the yeast fitness is at most 0.5.
